Source: ChEMBL document CHEMBL5058577, “EUbOPEN Chemogenomics Library 2 (Multiplex)” (2022)

System: HEK-293T
Assay: Multiplex assay against HEK293T
Format: toxicity, cell-based
Details: human
Method in brief: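 Cells stained live at seeding with Hoechst33342, BioTracker Green Microtubule Cytoskeleton Dye, MitoTracker Red and Annexin V Alexa Fluor 680 were imaged on a CQ1 microscope at 37°C and 5% CO2 after compound addition. Their classification by CellPathfinder machine-learning gating ran from Hoechst high-intensity objects versus normal cells, to healthy, pyknosed or fragmented nuclei among normal cells, to mitotic or apoptotic among pyknosed cells. Tubulin, mitochondrial-mass and membrane-permeability phenotypes are per cents of healthy-nucleus cells.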

[1] = 12 h, 1 µM, compound concentration 1 uM, replicate 1
[2] = 12 h, 1 µM, compound concentration 1 uM, replicate 2
[3] = 12 h, 10 µM, compound concentration 10 uM, replicate 1
[4] = 12 h, 10 µM, compound concentration 10 uM, replicate 2
[5] = 24 h, 1 µM, compound concentration 1 uM, replicate 1
[6] = 24 h, 1 µM, compound concentration 1 uM, replicate 2
[7] = 24 h, 10 µM, compound concentration 10 uM, replicate 1
[8] = 24 h, 10 µM, compound concentration 10 uM, replicate 2
[9] = 48 h, 1 µM, compound concentration 1 uM, replicate 1
[10] = 48 h, 1 µM, compound concentration 1 uM, replicate 2
[11] = 48 h, 10 µM, compound concentration 10 uM, replicate 1
[12] = 48 h, 10 µM, compound concentration 10 uM, replicate 2

## Cc1ccc(OCC(O)C(C)NC(C)C)c2c1CCC2.Cl (stereo not given)
[1]
  Population Apoptotic (%): 34%
  Population Fragmented Nuclei (%): 6%
  Population Healthy Nuclei (%): 81%
  Population Hoechst High Intensity Objects (%): 5%
  Population Membrane Permeable-Phenotype (%): 0%
  Population Mitochondria Different-Phenotype (%): 54%
  Population Mitotic Cells (%): 65%
  Population Normal (%): 94%
  Population Pyknosed Nuclei (%): 12%
  Population Tubulin-Different-Phenotype (%): 40%
  Total Cell Count: 409
[2]
  Population Apoptotic (%): 45%
  Population Fragmented Nuclei (%): 5%
  Population Healthy Nuclei (%): 84%
  Population Mitochondria Different-Phenotype (%): 65%
  Population Mitotic Cells (%): 54%
  Population Pyknosed Nuclei (%): 10%
  Population Tubulin-Different-Phenotype (%): 22%
  Total Cell Count: 360
[3]
  Population Apoptotic (%): 43%
  Population Fragmented Nuclei (%): 7%
  Population Healthy Nuclei (%): 67%
  Population Hoechst High Intensity Objects (%): 3%
  Population Membrane Permeable-Phenotype (%): 0%
  Population Mitochondria Different-Phenotype (%): 66%
  Population Mitotic Cells (%): 56%
  Population Normal (%): 96%
  Population Pyknosed Nuclei (%): 25%
  Population Tubulin-Different-Phenotype (%): 61%
  Total Cell Count: 247
[4]
  Population Fragmented Nuclei (%): 9%
  Population Healthy Nuclei (%): 76%
  Population Hoechst High Intensity Objects (%): 18%
  Population Mitochondria Different-Phenotype (%): 79%
  Population Normal (%): 81%
  Population Pyknosed Nuclei (%): 14%
  Population Tubulin-Different-Phenotype (%): 59%
  Total Cell Count: 323
[5]
  Population Apoptotic (%): 35%
  Population Fragmented Nuclei (%): 6%
  Population Healthy Nuclei (%): 80%
  Population Hoechst High Intensity Objects (%): 3%
  Population Membrane Permeable-Phenotype (%): 0%
  Population Mitochondria Different-Phenotype (%): 38%
  Population Mitotic Cells (%): 64%
  Population Normal (%): 96%
  Population Pyknosed Nuclei (%): 12%
  Population Tubulin-Different-Phenotype (%): 25%
  Total Cell Count: 548
[6]
  Population Apoptotic (%): 28%
  Population Fragmented Nuclei (%): 7%
  Population Healthy Nuclei (%): 83%
  Population Hoechst High Intensity Objects (%): 4%
  Population Mitochondria Different-Phenotype (%): 45%
  Population Mitotic Cells (%): 71%
  Population Normal (%): 95%
  Population Pyknosed Nuclei (%): 9%
  Population Tubulin-Different-Phenotype (%): 17%
  Total Cell Count: 444
[7]
  Population Apoptotic (%): 46%
  Population Fragmented Nuclei (%): 11%
  Population Healthy Nuclei (%): 71%
  Population Hoechst High Intensity Objects (%): 5%
  Population Membrane Permeable-Phenotype (%): 1%
  Population Mitochondria Different-Phenotype (%): 53%
  Population Mitotic Cells (%): 53%
  Population Normal (%): 94%
  Population Pyknosed Nuclei (%): 17%
  Population Tubulin-Different-Phenotype (%): 47%
  Total Cell Count: 334
[8]
  Population Apoptotic (%): 50%
  Population Fragmented Nuclei (%): 9%
  Population Healthy Nuclei (%): 78%
  Population Hoechst High Intensity Objects (%): 11%
  Population Membrane Permeable-Phenotype (%): 0%
  Population Mitochondria Different-Phenotype (%): 60%
  Population Mitotic Cells (%): 50%
  Population Normal (%): 88%
  Population Pyknosed Nuclei (%): 11%
  Total Cell Count: 399
[9]
  Population Apoptotic (%): 24%
  Population Fragmented Nuclei (%): 12%
  Population Healthy Nuclei (%): 79%
  Population Hoechst High Intensity Objects (%): 3%
  Population Membrane Permeable-Phenotype (%): 0%
  Population Mitochondria Different-Phenotype (%): 28%
  Population Mitotic Cells (%): 75%
  Population Normal (%): 96%
  Population Pyknosed Nuclei (%): 8%
  Population Tubulin-Different-Phenotype (%): 14%
  Total Cell Count: 804
[10]
  Population Apoptotic (%): 26%
  Population Fragmented Nuclei (%): 11%
  Population Healthy Nuclei (%): 81%
  Population Hoechst High Intensity Objects (%): 1%
  Population Mitochondria Different-Phenotype (%): 27%
  Population Mitotic Cells (%): 73%
  Population Normal (%): 98%
  Population Pyknosed Nuclei (%): 7%
  Total Cell Count: 660
[11]
  Population Apoptotic (%): 40%
  Population Fragmented Nuclei (%): 10%
  Population Healthy Nuclei (%): 74%
  Population Hoechst High Intensity Objects (%): 5%
  Population Membrane Permeable-Phenotype (%): 0%
  Population Mitochondria Different-Phenotype (%): 48%
  Population Mitotic Cells (%): 59%
  Population Normal (%): 94%
  Population Pyknosed Nuclei (%): 14%
  Population Tubulin-Different-Phenotype (%): 43%
  Total Cell Count: 435
[12]
  Population Apoptotic (%): 34%
  Population Fragmented Nuclei (%): 11%
  Population Healthy Nuclei (%): 80%
  Population Membrane Permeable-Phenotype (%): 1%
  Population Mitochondria Different-Phenotype (%): 39%
  Population Mitotic Cells (%): 66%
  Population Pyknosed Nuclei (%): 8%
  Population Tubulin-Different-Phenotype (%): 41%
  Total Cell Count: 611
